Laboratory results: ChEMBL document CHEMBL4725347, “Discovery of a Monoiodo Aza-BODIPY Near-Infrared Photosensitizer: in vitro and in vivo Evaluation for Photodynamic Therapy” (J Med Chem, 2020)
Activity calls are given as the source filed them. The calls are words filed in the database; no cut-off is given here.

Assays:
[1] = Photostability of the compound in N,N-dimethylformamide assessed as compound degradation irradiated with 90 mW/cm2 light; assay type: physicochemical
[2] = Emission property of the compound in chloroform assessed as maximum emission wavelength by fluorescence spectrophotometric method; assay type: physicochemical
Method in brief: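 Fluorescence spectrum recorded in chloroform by fluorescence spectrophotometer at room temperature.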

[3] = Absorption property of the compound in PBS containing 1% Cremophor EL/1,2-propanediol (10:3, v:v) system assessed as absorption coefficient by UV-visible spectrophotometric method; assay type: physicochemical; settings: buffer
Method in brief: (§1)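 Electronic absorption spectra recorded by UV-visible spectrophotometry at room temperature. Solvents were chloroform, isopropanol, acetonitrile, DMF, and PBS buffer containing 1% Cremophor EL/1,2-propanediol (10:3, v:v). Chloroform data were referenced to the non-halogenated parent dye.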

[4] = Absorption property of the compound in isopropanol assessed as absorption coefficient by UV-visible spectrophotometric method; assay type: physicochemical; method in brief: as §1
[5] = Absorption property of the compound in N,N-dimethylformamide assessed as absorption coefficient by UV-visible spectrophotometric method; assay type: physicochemical; method in brief: as §1
[6] = Dark toxicity in human HeLa cells assessed as reduction in cell viability after 3 hrs by MTT assay; assay type: cell-based
Method in brief: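 Compound was formulated with Cremophor EL/1,2-propanediol in PBS, filtered, and its concentration confirmed by UV-Vis. HeLa cells in DMEM with 10% FBS at 37 °C, 5% CO2 were seeded at 3×10^3 cells/well and adhered overnight. Cells were exposed to graded concentrations for 3 h without light, incubated 24 h, then MTT 0.5 mg/mL for 4 h; formazan dissolved in DMSO, A490 read.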

[7] = test system: HeLa; assay: Phototoxicity against human HeLa cells assessed as reduction in cell viability preincubated for 3 hrs followed by 54 J/cm2 light irradiation and measured after 24 hrs by MTT assay; assay type: functional, cell-based; settings: light or radiation study
Method in brief: (§2)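 PS formulated in PBS containing Cremophor EL/1,2-propanediol (10:3, v:v) after THF removal, filtered, with concentration confirmed by UV-Vis. Cells were grown in DMEM with 10% FBS and seeded at 3×10^3 per well overnight. They were incubated with PS for 3 h, irradiated at λ > 590 nm, kept 24 h at 37 °C, then given MTT (0.5 mg/mL, 4 h) with DMSO solubilization and A490 read-out.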

[8] = Dark toxicity in human MCF7 cells assessed as reduction in cell viability after 3 hrs by MTT assay; assay type: cell-based
[9] = test system: SW480; assay: Phototoxicity against human SW480 cells assessed as reduction in cell viability preincubated for 3 hrs followed by 54 J/cm2 light irradiation and measured after 24 hrs by MTT assay; assay type: functional, cell-based; settings: SW480, light or radiation study; method in brief: as §2
[10] = Photostability of the compound in acetonitrile assessed as compound degradation irradiated with 90 mW/cm2 light; assay type: physicochemical
[11] = Stability of the compound in PBS containing 1% Cremophor EL/1,2-propanediol (10:3, v:v) system assessed as compound degradation under dark condition; assay type: physicochemical; settings: buffer
[12] = Drug uptake in mitochondria of human HeLa cells at 5 uM incubated for 2 hrs under dark condition by mito-tracker green FM dye based laser confocal microscopic analysis; assay type: ADME
Method in brief: (§3)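 HeLa cells adhered overnight on glass-bottom dishes and were loaded with 5 μM compound in the dark for 2 h. After PBS washes, cells were stained with Mito-Tracker Green FM 250 nM for 30 min, Lyso-Tracker Green 160 nM for 30 min, or ER-Tracker Green 2 μM for 45 min. Confocal imaging: trackers excited at 488 nm, collected 500–560 nm; compound excited at 633 nm, collected 650–740 nm.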

[13] = Drug uptake in endoplasmic reticulum of human HeLa cells at 5 uM incubated for 2 hrs under dark condition by ER tracker green dye based laser confocal microscopic analysis; assay type: ADME, subcellular; method in brief: as §3
[14] = test system: HeLa; assay: Induction of apoptosis in human HeLa cells assessed as viable cells at 40 nM preincubated for 3 hrs followed by 54 J/cm2 light irradiation and measured after 24 hrs by Annexin-V-FITC/propidium iodide staining based flow cytometry (reference value: 90.74%); assay type: functional; settings: light or radiation study, read-out: Activity
Method in brief: (§4)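 HeLa cells in six-well plates were exposed to compound for 3 h, irradiated (λ > 590 nm), and incubated 24 h at 37 °C. Cells were then harvested, washed with PBS, and stained with annexin V-FITC/PI for 20 min at room temperature before immediate flow cytometry. Untreated, unirradiated cells served as control.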

[15] = test system: HeLa; assay: Induction of apoptosis in human HeLa cells assessed as necrotic cells at 40 nM preincubated for 3 hrs followed by 54 J/cm2 light irradiation and measured after 24 hrs by Annexin-V-FITC/propidium iodide staining based flow cytometry (reference value: 2.8%); assay type: functional; method in brief: as §4
[16] = test system: HeLa; assay: Induction of apoptosis in human HeLa cells assessed as necrotic cells at 200 nM preincubated for 3 hrs followed by 27 J/cm2 light irradiation and measured after 24 hrs by Annexin-V-FITC/propidium iodide staining based flow cytometry (reference value: 2.8%); assay type: functional; method in brief: as §4
[17] = test system: HeLa; assay: Induction of apoptosis in human HeLa cells assessed as early apoptotic cells at 200 nM preincubated for 3 hrs followed by 54 J/cm2 light irradiation and measured after 24 hrs by Annexin-V-FITC/propidium iodide staining based flow cytometry (reference value: 0.54%); assay type: functional; method in brief: as §4
[18] = test system: HeLa; assay: Induction of apoptosis in human HeLa cells assessed as late apoptotic cells at 200 nM preincubated for 3 hrs followed by 54 J/cm2 light irradiation and measured after 24 hrs by Annexin-V-FITC/propidium iodide staining based flow cytometry (reference value: 5.92%); assay type: functional; method in brief: as §4
[19] = test system: HeLa; assay: Induction of reactive oxygen species generation in human HeLa cells at 0.004 to 2.5 uM incubated for 3 hrs prior to H2DCFDA addition for 20 mins followed by 54 J/cm2 light irradiation by microplate reader analysis; assay type: functional, cell-based; settings: dose microM 0.004-2.5, time 3.0 hrs
Method in brief: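 HeLa cells were exposed to 0.004, 0.02, 0.10, 0.5 or 2.5 μM for 3 h, washed, and loaded with H2DCFDA 10 μM in PBS for 20 min at 37 °C. After washing, cells in PBS were irradiated with 54 J/cm² (λ > 590 nm) or kept dark. Fluorescence was read by confocal microscopy and by plate reader (ex 485/em 538 nm).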

[20] = Drug uptake in Balb/c nu/nu mouse xenografted with human HeLa cells at 2 mg/kg, iv measured over 10 hrs by fluorescence imaging analysis; assay type: ADME, organism-based; settings: in vivo
Method in brief: (§5)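 Female Balb/c nu/nu mice bore subcutaneous HeLa tumors (5×10^6 cells, right back) and received 2 mg/kg via tail vein. Living mice were imaged under isoflurane at time points (ex 680/em 720 nm, 1 s exposure). At set times mice were euthanized and heart, liver, spleen, lungs, kidneys and tumor imaged ex vivo; ROI quantified, mean ± SD, n = 3.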

[21] = Drug uptake in human HeLa cells xenografted Balb/c nu/nu mouse liver at 2 mg/kg, iv measured within 1 hr by fluorescence imaging analysis; assay type: ADME, organism-based; settings: in vivo; method in brief: as §5
[22] = Drug uptake in human HeLa cells xenografted Balb/c nu/nu mouse lung at 2 mg/kg, iv measured within 1 hr by fluorescence imaging analysis; assay type: ADME, organism-based; settings: in vivo; method in brief: as §5
[23] = Drug uptake in human HeLa cells xenografted Balb/c nu/nu mouse spleen at 2 mg/kg, iv measured within 1 hr by fluorescence imaging analysis; assay type: ADME, organism-based; settings: in vivo; method in brief: as §5
[24] = Drug uptake in human HeLa cells xenografted Balb/c nu/nu mouse kidney at 2 mg/kg, iv measured within 1 hr by fluorescence imaging analysis; assay type: ADME, organism-based; settings: in vivo; method in brief: as §5

- Stabilty [1]: Unstable
- Activity [2]: 721 nm
- Activity [3]: 34000 M⁻¹ cm⁻¹
- Activity [4]: 59300 M⁻¹ cm⁻¹
- Activity [5]: 59300 M⁻¹ cm⁻¹
- Stabilty [10]: Stable
- Stabilty [11]: Unstable
- Drug uptake [12]: Active
- Drug uptake [13]: Active
- Drug uptake [20]: Not Active
- Drug uptake [21]: Active
- Drug uptake [22]: Active
- Drug uptake [23]: Active
- Drug uptake [24]: Active
SMILES: COc1ccc(C2=[N+]3C(=Nc4c(-c5ccccc5)cc(-c5ccc(OC)cc5)n4[B-]3(F)F)C(c3ccccc3)=C2I)cc1
- IC50 at 3 h [6]: > 50000 nM
- IC50 [7]: 76 nM
- IC50 at 3 h [8]: > 50000 nM
- IC50 [9]: 86 nM
- viability at 0.04 µM [14]: 77.3%
- Activity [15]: 1.73%
- Activity [16]: 21.64%
- Activity [17]: 81.04%
- Activity [18]: 8.6%
- Activity [19]: Active
